# APJ agonist – agonists of human APJ apelin receptor. 0.11% of 330,000 active. P35414. activation, % at 20 µM. CHO-K1 APJ PathHunter beta-arrestin, luminescence; 0% DMSO wells, 100% apelin;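 active = activation more than six SD over the plate average, tested at 20 µM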;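 note: 0% = DMSO alone and 100% = apelin-13 at 10 nM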
#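 Assay system: engineered CHO-K1 APJ arrestin reporter cells; Amount: 1000 CHO-K1 reporter cells seeded per well; Dosing: one dose, 20 µM compound, 1% DMSO; Times: compound stimulation 90 min at 25 °C, detection 60 min; Measured by: luminescent beta-gal fragment complementation, chemiluminescent substrate; Read-out: APJ–arrestin association signal; Controls: DMSO vs Apelin-13 10 nM.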
# GAA850 FXN act – activators of GAA850 frataxin (FXN) promoter. HEK293 lucGAA850 FXN promoter luciferase reporter, 24 h; percent of 10 µM SAHA response. activation, % at 6 µM. 0.56% of 360,000 active;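 active = activation above the average of all compounds screened plus 3 SD, cutoff fixed separately per campaign, cut at about 7.5% in these data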;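 note: 0% = DMSO wells and 100% = 10 µM SAHA wells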
# CXCR6 block – inhibitors of human CXCR6 receptor | O00574 | CHO-K1 PathHunter CXCR6 beta-arrestin, luminescence | inhibition, % at 20 µM | 0.36% of 360,000 active | AID 602244; in the data active = inhibition above about 34%, passing the limit was not always enough;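 note: antagonist mode with CXCL16 agonist at 10 nM final; 0% = 10 nM CXCL16 with DMSO and 100% = unstimulated wells without agonist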
# EBI2 block – antagonists of human EBI2 receptor. P32249. EBI2 beta-arrestin recruitment, luminescence, 7a,25-OHC stimulated. inhibition, % at 5 µM. 0.81% of 360,000 active. AID 651636; in the data active = inhibition above about 38%;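 note: enzyme fragment complementation signal reports receptor beta-arrestin coupling in cells; 0% = agonist plus DMSO wells and 100% = wells without agonist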
# APJ antagonist – antagonists of human APJ apelin receptor; 0.32% of 330,000 active; inhibition, % at 20 µM; AID 2521; CHO-K1 APJ beta-arrestin complementation, luminescence; P35414;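 active = inhibition above about 40% at 20 µM, limit read from the data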;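 note: cells challenged with 10 nM apelin-13 agonist together with compound; plate controls were apelin-13 plus DMSO wells for no effect and DMSO wells lacking apelin-13 for full effect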
# CCR6 antag – CCR6 (human) receptor antagonism; P51684; CHO-K1 CCR6 PathHunter beta-arrestin, luminescence, CCL20-stimulated; inhibition, % at 20 µM; 0.49% of 340,000 active;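 active = compounds whose inhibition of the agonist-driven luminescence signal at 20 µM reaches about 50%, limit read from the data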;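 note: cells stimulated with CCL20 at 14 nM final; plate controls were DMSO with CCL20 for no effect and DMSO without agonist for full effect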
# Target sequence (P51684 whole entry, looked up): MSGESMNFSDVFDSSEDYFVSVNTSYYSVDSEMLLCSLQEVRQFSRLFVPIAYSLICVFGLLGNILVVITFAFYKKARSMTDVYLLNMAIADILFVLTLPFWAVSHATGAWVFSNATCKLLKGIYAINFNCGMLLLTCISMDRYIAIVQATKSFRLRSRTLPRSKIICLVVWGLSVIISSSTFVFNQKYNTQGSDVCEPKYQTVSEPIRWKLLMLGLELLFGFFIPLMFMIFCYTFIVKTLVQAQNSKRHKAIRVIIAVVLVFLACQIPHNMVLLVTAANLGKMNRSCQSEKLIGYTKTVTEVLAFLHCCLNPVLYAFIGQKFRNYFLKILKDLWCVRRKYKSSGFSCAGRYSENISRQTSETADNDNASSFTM
# APJ ag conf – confirmation of human APJ apelin receptor agonists. shares compounds with APJ agonist. CHO-K1 APJ PathHunter beta-arrestin, luminescence. activation, % at 20 µM. 10% of 310 active. AID 2764;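 active = activation above 40%, taking the highest of four retests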;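 note: plate controls were DMSO wells for no effect and apelin-13 at 10 nM for full effect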
# Active calls of the source: *; . = no result given. Compounds with a hit are over-represented: about 2% of the library has one in this group of screens.
SMILES,APJ agonist,GAA850 FXN act,CXCR6 block,EBI2 block,APJ antagonist,CCR6 antag,others
CN(C)c1ccc(/C=C/C=C2/C(=O)NC(=O)N(c3ccccc3)C2=O)cc1,.,5,46*,27,.,66*,
C=C(C)Cn1c(=O)n(CC2CS2)c2ccccc21 (configuration not stated),-3,2,-22,-5,4,2,
CCN(CC)S(=O)(=O)c1cc(NC(=O)C(C)N2CC=C(c3ccccc3)CC2)ccc1C (configuration not stated),-3,-2,7,26,-9,27,
CC1CCN(C(CC(=O)c2ccccc2)C(=O)c2ccccc2)CC1 (configuration not stated),.,4,30,15,.,65*,
C=C(C=O)C[C@@H]1C[C@H](O)C2OC3C[C@]4(C)OC5/C=C\CC6OC7C(CC=CCC6OC5CCCC4OC3CC2O1)OC1CC2OC3CC(=O)OC3C[C@@H](C)C[C@@]2(C)OC1C[C@@H]7C (some centres not stated),21*,.,.,.,-12,47,APJ ag conf=19
Cc1sc(-n2c(C)cc(C=C3C(=O)NC(=O)NC3=O)c2C)c(C#N)c1C,11*,.,.,.,9,1,APJ ag conf=21
O=C(NCCN1CCC2(CC1)C(=O)NCN2c1cccc(F)c1)c1ccc2ccccc2c1,.,.,7,3,.,.,
O=C1NC(=O)N(CCc2ccc(F)cc2)C(=O)/C1=C\C=C\c1ccccc1,.,1,-7,48*,.,-24,
COC(=O)C1=C(c2ccc(OCc3ccccc3)cc2)C[C@@H]2CC[C@H]1N2C(=O)NCc1ccc(OC)cc1,.,-12,6,24,.,.,
CSCCC(c1nnnn1C1CCCCC1)N1CCC2(CC1)C(=O)NCN2c1ccccc1 (configuration not stated),.,.,4,-7,.,.,
CC1=Nc2ccccc2/C1=C/c1c(O)[nH]c(=O)[nH]c1=O,-3,3,8,-1,13,-2,
O=C(N/N=C\C1C(=O)NC(=S)N(c2ccccc2)C1=O)c1ccc(O)cc1 (configuration not stated),-6,2,4,-10,-9,62*,
O=C1C=CC(=O)C=C1,-1,1,-4,-9,-2,79*,
ON1C2CCCCC2N(O)C1c1ccccc1F (configuration not stated),-8,4,24,-13,24,80*,
O=C(Cn1c(=O)n(CC2CS2)c2ccccc21)N1CCCCCC1 (configuration not stated),-5,-1,-5,-9,8,62*,
CCOC(=O)[C@]12Cc3cc(OC)ccc3[C@H]1N(C)C(=O)c1cc(OC)ccc12,.,.,-4,9,.,.,
O=C1C(=O)c2cccc3cccc1c23,-13,1,44*,57*,63*,67*,
CC1(C)C[C@H]2C=C(C=O)[C@]3(C=O)C[C@]3(C)[C@H]2C1,31*,0,-3,4,-26,30,APJ ag conf=33
O=c1c2ccccc2nc(-c2ccccc2)n1-c1ccccc1,-1,0,-8,-8,16,1,
Cc1ncoc1C(=O)NCC1=C(c2ccc(S(C)(=O)=O)cc2)C[C@@H]2CC[C@H]1N2CCOc1ccccc1,.,2,3,-2,.,.,
c1ccc(-c2ccc(CN3Cc4ccccc4-n4nncc4C3)cc2)cc1,.,-1,3,7,.,.,
CN1CCN(C(=O)COc2ccc(Oc3ccccc3)cc2)CC1,-1,0,5,-4,-19,7,
Cc1ccc(Cn2nc(C(=O)Nc3ccc(Br)cc3)cc2C)cc1,2,2,-9,4,-9,11,
COC1CC2C=C(C)C=CC=CC(=O)NC(c3ccccc3)CC=CCCC(O)CC(=O)C2=C1O (configuration not stated),.,.,31,-3,.,.,
CN1/C(=C\C=C\C2=[N+](C)c3ccc4ccccc4c3C2(C)C)C(C)(C)c2ccccc21,-5,.,.,.,43*,.,
SMILES,APJ agonist,GAA850 FXN act,CXCR6 block,EBI2 block,APJ antagonist,CCR6 antag,others
COC(=O)C1=C(c2ccc(-c3ccccc3)c(F)c2)C[C@@H]2CC[C@H]1N2C(=O)N1CCC(C)CC1,-4,-8,41*,33,14,28,
CCC1(CCC(C)C)C(=O)NC(=S)NC1=O,.,1,8,-10,.,6,
COCCNC(=O)c1c(N)n(CCC(C)C)c2nc3ccccc3nc12,-11,0,-2,20,34,14,
COC(=O)C1CN(C#N)N(c2ccc(Cl)cc2)C12c1ccccc1-c1ccccc12 (configuration not stated),2,-15,23,53*,21,32,
O=C1NC(=O)C(=Cc2ccc(-c3ccc(Cl)cc3)o2)C(=O)N1,24,3,50*,21,-2,71*,
Cc1cc(OCC(=O)N2CCC(C(=O)O)(c3ccccc3)CC2)c2c(C)c(C)c(=O)oc2c1,-4,0,-1,-3,17,1,
COCCCNC(=O)c1c(N)n(Cc2ccco2)c2nc3ccccc3nc12,0,2,5,10,6,-3,
O=c1c2ccccc2[se]n1-c1ccccc1,-1,-2,-3,62*,-3,15,
Cc1nc2ccccc2c(=O)n1-c1c(Cl)cccc1Cl,.,-1,8,-4,.,.,
COC(=O)C1=C(c2c(C)noc2C)C[C@@H]2CC[C@H]1N2C(=O)NCCO,-6,0,6,3,4,-9,
CC(C)OCCCNC(=O)c1c(N)n(Cc2cccs2)c2nc3ccccc3nc12,-5,2,-1,71*,21,-11,
COc1ccc(CCNCc2cccn2C)cc1OC,-2,1,3,-7,5,11,
C[C@]12CCC3C(CC[C@H]4C[C@@H](O)CC[C@]34C)[C@H]1C=CC2=O (some centres not stated),0,9.4*,-1,-1,8,1,
O=c1[nH]c(O)c(/C=C2/C=CC(c3cc(Cl)ccc3Cl)=N2)c(=O)[nH]1,19*,1,-6,-4,-58,-6,APJ ag conf=30
O=C1C(=O)c2ccccc2-c2ccccc21,37*,-15,22,-60,-3,34,APJ ag conf=42*
CC12CCCCC1N(O)CN2O (configuration not stated),-1,0,5,4,18,60*,
CC1CN(c2ccc([N+](=O)[O-])c3cccnc23)CC(C)N1 (configuration not stated),0,9.6*,2,-1,-16,-1,
CN1C(=O)C(=Cc2ccc(N3CCOCC3)o2)C(=O)N(C)C1=S,-5,4,3,2,42*,57*,
